Source: ChEMBL document CHEMBL1154413, “In vitro activities of different inhibitors of bacterial transcription against Staphylococcus epidermidis biofilm” (Antimicrob Agents Chemother, 2007)
In brackets after ≈: the same amount, converted by molar mass. Activity calls are given as the source filed them. The rule behind the calls is not given here.

Key:
[1] = system: Staphylococcus epidermidis; test: Ratio of MBC for Staphylococcus epidermidis to MIC for Staphylococcus epidermidis; type: functional
Outline: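 MBC obtained by extending the CLSI MIC assay (MHB, 5 × 10^5 CFU/ml, 37°C, 24 h): well portions serially diluted, spotted on MHB agar, incubated 37°C, read at 24 h as lowest concentration giving 0.1% survival. Triplicate.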

[2] = system: Staphylococcus epidermidis; test: Antimicrobial activity against Staphylococcus epidermidis; type: functional
Outline: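 S. epidermidis RP62A; broth microdilution per CLSI in Mueller-Hinton broth, inoculum 5 × 10^5 CFU/ml, 37°C for 24 h before reading. Triplicate.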

[3] = system: Staphylococcus epidermidis; test: Inhibition of Staphylococcus epidermidis biofilm formation assessed as reduction of >2 log 10 bacterial count in biofilm after 24 hrs; type: functional, organism-based
Outline: (§1)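 S. epidermidis RP62A biofilms grown 24 h at 37°C from 10^7 CFU/ml in MHB in polystyrene microtiter wells, rinsed, then exposed 24 h at 37°C without shaking to compound in MHB (1× to 16× MIC). Washed, lysed with DMSO, bacterial ATP read by luciferase/luciferin bioluminescence, converted to log10 CFU/well via calibration against plate counts; reduction versus unchallenged biofilm. Triplicate.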

[4] = Inhibition of Staphylococcus epidermidis RNA polymerase mediated transcription
Outline: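 Transcription measured on toluene-permeabilized S. epidermidis cells, endogenous DNA as template; [5-3H]UTP incorporation read out, concentration giving 50% inhibition calculated. Triplicate.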

[5] = system: Staphylococcus epidermidis; test: Inhibition of Staphylococcus epidermidis biofilm formation assessed as log 10 reduction of bacterial count in biofilm at 0.025 ug/ml per well after 24 hrs; type: functional; outline: as §1
[6] = system: Staphylococcus epidermidis; test: Inhibition of Staphylococcus epidermidis biofilm formation assessed as log 10 reduction of bacterial count in biofilm at 4 times MIC per well after 24 hrs; type: functional; outline: as §1

SMILES	Ratio [1]	MBC [2] [µg/mL]	MIC [2] [µg/mL]	Activity [3]	IC50 [4] [µg/mL]	Activity [5]	Activity [6]
CC(=O)Nc1c2sscc-2n(C)c1=O [THIOLUTIN]	2	12.5 (≈ 54.8 µM)	6.25 (≈ 27.4 µM)	inactive	> 100		
CO[C@H]1/C=C/O[C@@]2(C)Oc3c(C)c(O)c4c(O)c(c(/C=N/N5CCN(C6CCCC6)CC5)c(O)c4c3C2=O)NC(=O)/C(C)=C\C=C\[C@H](C)[C@H](O)[C@@H](C)[C@@H](O)[C@@H](C)[C@H](OC(C)=O)[C@@H]1C [RIFAPENTINE]	2	0.025 (≈ 0.0285 µM)	0.012 (≈ 0.0137 µM)	inactive	0.08 (≈ 0.0912 µM)	1.5	
O/N=C(\Nc1ccccc1)c1cccc(C(F)(F)F)c1	1	100 (≈ 357 µM)	100 (≈ 357 µM)		4.2 (≈ 15 µM)		3
CNC(=O)[C@@H](C)[C@H]1C(=O)/C(=C(O)/C=C/C(C)=C/[C@@H](C)[C@H]2O[C@@]3(C)O[C@H](C=C[C@@]34CO4)[C@@H]2C)C(=O)N1[C@@H]1CC[C@H](O)[C@H](C)O1 [STREPTOLYDIGIN]	2	100 (≈ 166 µM)	50 (≈ 83.2 µM)	inactive	2.3 (≈ 3.83 µM)		
C=CCN1C(=O)/C(=C/c2ccc(-c3cccc(C(=O)O)c3)o2)SC1=S	2	25 (≈ 67.3 µM)	12.5 (≈ 33.7 µM)	inactive	2.5 (≈ 6.73 µM)		1.8
O/N=C(\Nc1cccc(Cl)c1)c1ccc(Cl)c(C(F)(F)F)c1	1	25 (≈ 71.6 µM)	25 (≈ 71.6 µM)		2.3 (≈ 6.59 µM)		3
CCOC(=O)c1c(NC(=O)Nc2ccccc2)sc2c1CCCCCC2	>18	> 100	6.25 (≈ 16.8 µM)	inactive	0.5 (≈ 1.34 µM)		
CO[C@H]1/C=C/O[C@@]2(C)Oc3c(C)c(O)c4c(O)c(c5c(nc6cc(C)ccn65)c4c3C2=O)NC(=O)/C(C)=C\C=C\[C@H](C)[C@H](O)[C@@H](C)[C@@H](O)[C@@H](C)[C@H](OC(C)=O)[C@@H]1C [RIFAXIMIN]	2	0.025 (≈ 0.0318 µM)	0.012 (≈ 0.0153 µM)	inactive	0.07 (≈ 0.0891 µM)	1.5	
CC(=O)Nc1c2sscc-2[nH]c1=O [HOLOMYCIN]	4	50 (≈ 233 µM)	12.5 (≈ 58.3 µM)	inactive	> 100		
CO[C@H]1/C=C/O[C@@]2(C)Oc3c(C)c(O)c4c(O)c(c(/C=N/N5CCN(C)CC5)c(O)c4c3C2=O)NC(=O)/C(C)=C\C=C\[C@H](C)[C@H](O)[C@@H](C)[C@@H](O)[C@@H](C)[C@H](OC(C)=O)[C@@H]1C [RIFAMPIN]	1	0.006 (≈ 0.00729 µM)	0.006 (≈ 0.00729 µM)	inactive	0.04 (≈ 0.0486 µM)		
